Compound activity as filed in PubChem.
T cruzi inh = T. cruzi replication inhibition | 1.4% of 300,000 active | T. cruzi beta-gal in NIH3T3, luminescence, 90 h | AID 1885 | inhibition, % (test concentration not listed);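 active = mean inhibition across valid replicates above about 55%, limit read from the data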;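 also: signal also drops with host cell toxicity which is not excluded here; 0% = plate median of DMSO wells and 100% = zero luminescence signal; higher percent means less beta-gal luminescence so fewer parasites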
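compound dosing = single 50 nL compound addition per well in DMSO | material = NIH/3T3 host cells with β-galactosidase reporter T. cruzi | input = 5,000 host fibroblasts per well | timing = ≥90 h infection period, 3 h prior cell attachment | read-out basis = percent inhibition of parasite-derived β-gal signal | detection = GalScreen β-gal luminescence, detergent lysis, 60 min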
CSC inhib = cancer stem cell inhibition | 1.1% of 300,000 active | inhibition, % at 7.5 µM | cancer stem cell-like cells viability, luminescence; in the data active = inhibition above about 75%; tested in HMLE shEcad cells
Beta apoptosis = beta cell apoptosis inhibition. AID 435005. INS-1E cytokine-induced death, ATP luminescence, 48 h; percent of positive-control rescue, neutral wells zero. 0.8% of 300,000 active. protection from apoptosis, % (concentration not given with the values);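 active = Every replicate reaches about 75%, or at least half do and their mean reaches it too, limit read from the data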;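 also: 0% = cytokine-treated negative control wells and 100% = positive control rescue; higher means more ATP so stronger rescue from cytokine killing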
GRIN3A LBD mod = NR3A (human) ligand-binding domain modulation; 2.5% of 340,000 active; NR3A LBD differential scanning fluorimetry, Tm shift; 0% = protein alone, 100% = glycine-bound protein; Tm shift relative to glycine control, % at 25 µM;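 active = melting temperature shift of at least 10% of the positive control shift, at one fixed dose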
PREPL inh = human PREPL enzyme inhibition; Q4J6C6; recombinant PREPL, fluorescence polarization activity-based probe; 0.68% of 320,000 active; AID 2751; inhibition, % at 5.96 µM; in the data active = inhibition above about 43%;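 also: 0% = enzyme with DMSO and 100% = wells lacking enzyme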
Target sequence (Q4J6C6 whole entry, looked up): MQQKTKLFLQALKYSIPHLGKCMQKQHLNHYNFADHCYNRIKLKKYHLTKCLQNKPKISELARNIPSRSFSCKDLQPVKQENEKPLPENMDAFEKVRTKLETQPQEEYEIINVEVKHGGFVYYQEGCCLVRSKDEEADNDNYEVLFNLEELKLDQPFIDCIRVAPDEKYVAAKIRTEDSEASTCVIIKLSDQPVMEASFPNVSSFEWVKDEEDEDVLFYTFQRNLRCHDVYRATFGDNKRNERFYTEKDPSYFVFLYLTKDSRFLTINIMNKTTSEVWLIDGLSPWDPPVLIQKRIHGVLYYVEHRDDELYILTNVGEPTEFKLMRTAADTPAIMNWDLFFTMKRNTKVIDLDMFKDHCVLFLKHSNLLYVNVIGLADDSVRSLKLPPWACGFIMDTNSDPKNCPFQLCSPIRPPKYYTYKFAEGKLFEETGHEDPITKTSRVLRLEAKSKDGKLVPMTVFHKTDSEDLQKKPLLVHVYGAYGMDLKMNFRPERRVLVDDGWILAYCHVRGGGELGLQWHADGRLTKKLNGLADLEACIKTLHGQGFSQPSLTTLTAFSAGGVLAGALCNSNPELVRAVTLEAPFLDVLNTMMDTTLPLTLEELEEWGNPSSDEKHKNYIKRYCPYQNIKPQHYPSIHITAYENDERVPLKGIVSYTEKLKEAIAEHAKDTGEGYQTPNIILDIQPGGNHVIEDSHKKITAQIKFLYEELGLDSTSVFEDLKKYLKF
CHOP inhibitor = CHOP inhibition in unfolded protein response | CHO-K1 CHOP-promoter luciferase, tunicamycin-induced, 15-18 h | AID 2732 | 3.8% of 220,000 active | inhibition, % at 10 µM;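 active = compounds that reduced the stress-induced luciferase reporter signal by more than about 70% of percent inhibition, limit read from the data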;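 also: 0% = tunicamycin plus vehicle and 100% = wells without tunicamycin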
Active calls of the source: *; ? = inconclusive; . = no result shown. A selection: hits, their analogues and other compounds. The true share with any hit is near 6.7%.

SMILES	T cruzi inh	CSC inhib	Beta apoptosis	GRIN3A LBD mod	PREPL inh	CHOP inhibitor
Cc1cc(C)c(S(=O)(=O)c2ccc(Cl)cc2)c(Cl)n1	8	-12	2	-1	-1	32
COc1cccc(Oc2cnc(N)nc2-c2ccc(OC)cc2O)c1	-2	.	3	0	4	.
CC(C)N1CCC(=O)NC1=O	.	.	.	-3	.	.
CC(C)Cn1c(=O)c(C(=O)Nc2ccncc2)c(O)c2ccccc21	45	135*	19	0	-3	.
Cn1nnnc1SC1CC(=O)N(c2ccccc2)C1=O (configuration not stated)	66*	-8	1	1	-6	-6
NC(=O)CC(NC(=O)Cc1ccc(Br)cc1)c1ccc(N2CCC(Cc3ccccc3)CC2)c([N+](=O)[O-])c1 (configuration not stated)	-22	?	70	1	0	96*
OC(CN(c1ccccc1)c1ccccc1)Cn1cnc2ccccc21 (configuration not stated)	6	-3	11	-25	38	92*
Cc1cc(C(=O)N2CCN(Cc3ccccc3)CC2)on1	-6	-1	3	0	10	-5
COc1ccccc1/C=C/CN1CCCC(CCC(=O)NCc2ccccc2F)C1 (configuration not stated)	76*	4	-2	0	6	21
O=C(COc1ccc(Br)cc1)Nc1ccc(C(=O)Nc2ccccc2C(=O)O)cc1	-25	30	3	11*	1	.
CCCOc1ccc(C(=O)Nc2ccc(N(C)C)cc2)cc1	-5	43	4	-4	20	10
O=C(Nc1ccc(N2CCN(C(=O)c3ccc(Cl)cc3)CC2)cc1)c1ccc([N+](=O)[O-])o1	93*	.	.	-5	.	55
O=C(c1ccc([N+](=O)[O-])o1)N1CCN(Cc2ccccc2)CC1	45	-14	-19	-5	9	.
CCCCCNC(=O)C(=O)C1C(=O)Nc2ccccc21 (configuration not stated)	2	-14	-5	28*	2	-6
CCn1c(NCc2cc(Br)ccc2NS(=O)(=O)c2ccc(C)cc2)nc2ccccc21	64*	17	10	3	-4	15
Clc1cccc(-c2nc(NCc3cccnc3)c3ccccc3n2)c1	28	28	3	22*	2	28
CC(Oc1ccccc1)C(=O)Nc1nc(-c2ccccn2)cs1 (configuration not stated)	.	.	.	-4	.	.
Nn1c(SCC(=O)Nc2cc(S(=O)(=O)N3CCOCC3)ccc2Cl)nnc1-c1cccnc1	-1	-1	-1	0	-2	3
CC(C)[C@H](NC(=O)c1ccccc1)C(=O)OCC(=O)Nc1ncc(Cl)cc1Cl	.	.	-9	-1	6	.
Oc1ccc(N=Nc2ccccc2C(F)(F)F)c2cccnc12	55*	100*	90*	-1	4	.
Cc1sc2ncnc(N3CCN(S(=O)(=O)c4ccc(C(C)(C)C)cc4)CC3)c2c1C	.	6	124*	3	-1	.
O=C(O)c1ccccc1OCC1CCCO1 (configuration not stated)	-2	6	-2	-1	4	.
Cc1cc(C(=O)CSc2nnnn2C)c(C)n1CCc1ccc(F)cc1	8	-5	-3	-1	3	-23
COc1ccccc1NC(=O)C(=O)N/N=C/c1ccc([N+](=O)[O-])s1	62*	.	.	4	.	2
COc1ccc(/C=N/NC(=O)c2[nH]c3ccc(Cl)cc3c2-c2ccccc2)c(C(=O)O)c1OC	-2	67	12	-2	-1	.
SMILES	T cruzi inh	CSC inhib	Beta apoptosis	GRIN3A LBD mod	PREPL inh	CHOP inhibitor
O=C(N/N=C/c1ccc(-c2cccc(C(F)(F)F)c2)o1)c1ccccc1O	-5	32	7	20*	11	90*
COc1ccc(CNC(=O)C2CCCN(C(=O)Nc3ccc(OC)cc3)C2)cc1 (configuration not stated)	3	-4	4	1	5	.
CCOc1ccc2nc(NC(=O)c3ccccn3)sc2c1	46	94*	77*	-9	6	34
CC(=O)Nc1ccc(NC(=O)Cc2sc(-c3cccnc3)nc2-c2ccc(C)cc2)cc1	70*	-5	2	-5	-2	-2
Cc1[nH]n(-c2ccc([N+](=O)[O-])cc2)c(=O)c1C=NCCc1c[nH]c2ccccc12	20	10	14	27*	30	51
Cc1ccc(-c2nnn(CC(=O)N3CCCc4ccccc43)n2)cc1	18	10	0	-1	4	84*
Cc1cc(CSc2nc(C)cc(=O)[nH]2)c2ncccc2c1	8	-9	2	-2	-2	87*
CCOc1ccc(NC(=O)c2cc(OC)nc3ccccc23)cc1	10	51	25	.	3	.
COc1ccccc1OCCOCCOc1ccccc1Cl	3	5	1	0	-14	38
CC(=O)Nc1ccc2nc(NC(=O)COc3ccccc3C)sc2c1	-12	-20	-7	23*	5	21
CCn1cc(S(=O)(=O)N2CCc3ccccc3C2)cn1	-6	-1	0	1	9	.
Nc1nc(-c2ccc(Oc3ccccc3)cc2)c(CC(=O)O)s1	-3	5	-4	-2	.	.
CC(=O)Nc1cccc(NC(=O)CCNC(=O)c2ccccc2)c1	-14	-2	1	-2	.	.
Cc1ccc(C(=O)N/N=C\c2ccc([N+](=O)[O-])o2)cn1	58*	-3	-4	0	-1	2
CC(C)[n+]1ccn(C2=C([O-])c3ccccc3C(=O)/C2=N\S(=O)(=O)c2ccccc2)c1	-2	4	54	1	21	6
Nc1nonc1-n1nnc(C(=O)N/N=C/c2cccc(Cl)c2)c1-c1cccs1	6	0	-14	27*	7	.
Cc1nc(N2CCC(C)CC2)c2c(C)c(C(=O)Nc3ccc(C(F)(F)F)cc3)sc2n1	61*	30	14	13*	-1	52
O=S(=O)(c1ccc(F)c(F)c1F)N1CCN(C(=S)Nc2ccccc2)CC1	1	17	2	-23	-8	38
COc1ccccc1OCCNC(=O)c1ccc(NC(=O)CC2SC(N3CCCC3)=NC2=O)cc1 (configuration not stated)	.	.	.	1	.	.
CCN(CC)S(=O)(=O)c1cc(NC(=O)CNc2cccc(S(=O)(=O)N3CCCC3)c2)ccc1C	0	-4	89*	-3	3	.
C/C(=N\NC(=O)c1cc(Br)ccc1O)c1ccccn1	-9	96*	105*	-6	.	.
Cc1nn(-c2ccccc2)c2sc(C(=O)NNC(=O)COc3cccc4ccccc34)cc12	-3	55	2	9	-17	92*
C=CCc1cccc(/C=N/NC(=O)CNc2ccccc2OC)c1O	65*	34	-3	13*	8	89*
Cc1cc(OC(=O)c2cccs2)ccc1C(C)C	18	-7	3	3	4	87*
O=C1C2ON(c3ccc(Cl)cc3)C(c3ccco3)C2C(=O)N1c1ccccc1 (configuration not stated)	3	9	1	-14	1	74*
OC(COc1ccccc1)CN1CCCCC1 (configuration not stated)	.	.	.	-1	.	.
